Series [1] concerns Mus musculus. In words: Hypothermia in mice after perorla administration. Type of series: functional. In a few lines: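 Groups of three CFW mice were dosed orally. Rectal temperature was taken 15 min, 2.5 h and 5 h after dosing. Mean changes from each group's mean initial temperature were summed as a "temperature index". ED_min is the minimum dose (mg/kg) giving an index at least 5 lower than the control group.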

Series [2] can be described thus: (§1) Lethal dose in mice after perorla administration. In kind it is toxicity, organism-based. As to conditions: mouse, in vivo, po. In a few lines:
(§2)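 CFW albino mice (19–21 g), groups of three, given oral doses up to 800 mg/kg as solution or suspension. Mortality and gross behavioural changes observed over 48 h; LD50 approximated from the outcome.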

Series [3] deals with Rattus norvegicus. In words: Compound was evaluated for its ability to block conditioned avoidance response (CAR) in rats; Dose administered perorally is 10 mg/kg; no significant block 0-25%. As to conditions: route oral. Type of series: functional.
The test system of series [4] is Rattus norvegicus. Description: Compound was evaluated for its ability to block conditioned avoidance response (CAR) in rats; Dose administered perorally is 25 mg/kg; 31-50% block. Type of series: functional. As to conditions: route oral.
Series [5] deals with Rattus norvegicus. In words: Compound was evaluated for its ability to block conditioned avoidance response (CAR) in rats; Dose administered perorally is 2.5 mg/kg; 31-50% block. Type of series: functional. As to conditions: route oral.
Series [6] has as its system Rattus norvegicus. Description: compound was evaluated for its ability to produce catalepsy activity in rats; Dose administered perorally is 2.5 mg/kg. In kind it is functional. As to conditions: route oral. An outline of the steps:
(§3)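 Groups of eight Lilly Wistar rats (180–190 g) were dosed orally and checked at 0.5, 1, 1.5, 2, 3, 4 and 5 h. Front paws were placed on a 1.5-cm rod 7 cm above the table, and posture was timed up to 20 min. Release within 10 s counted as noncataleptic. Each rat was scored 0–5 by hold time. Maximum scores per animal were summed, giving a group maximum of 40.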

Series [7] relates to Rattus norvegicus. In words: Compound was evaluated for its ability to block conditioned avoidance response (CAR) in rats; Dose administered perorally is 10; 51-75% block. In kind it is functional.
Series [8] is filed under the species Rattus norvegicus. Description: compound was evaluated for its ability to produce catalepsy activity in rats. Type of series: functional. In a few lines:
as §3

Series [9] concerns Rattus norvegicus. In words: Compound was evaluated for its ability to block conditioned avoidance response (CAR) in rats; Dose administered perorally is 25 mg/kg; 51-75% block. In kind it is functional. Particulars: route oral.
In series [10] the test system is Rattus norvegicus. In words: compound was evaluated for its ability to produce catalepsy activity in rats; Dose administered perorally is 25 mg/kg. Type of series: functional. As to conditions: route oral. An outline of the steps: as §3
The subject of series [11] is Rattus norvegicus. Description: Compound was evaluated for its ability to block conditioned avoidance response (CAR) in rats; Dose administered perorally is 10 mg/kg; 51-75% block. In kind it is functional. As to conditions: route oral.
Series [12] deals with Rattus norvegicus. In words: Compound was evaluated for its ability to block conditioned avoidance response (CAR) in rats; Dose administered perorally is 50 mg/kg; no significant block 0-25%. Type of series: functional. Particulars: route oral.
Series [13] relates to Rattus norvegicus. Description: compound was evaluated for its ability to produce catalepsy activity in rats; Dose administered perorally is 100 mg/kg. In kind it is functional. As to conditions: route oral. An outline of the steps:
as §3

The test system of series [14] is Rattus norvegicus. Description: Compound was evaluated for its ability to block conditioned avoidance response (CAR) in rats; Dose administered perorally is 50 mg/kg; 51-75% block. As to conditions: route oral. Type of series: functional.
Series [15] concerns Rattus norvegicus. Description: Compound was evaluated for its ability to block conditioned avoidance response (CAR) in rats; Dose administered perorally is 50 mg/kg; 76-99% block. Particulars: route oral. In kind it is functional.
Series [16] deals with Rattus norvegicus. In words: Compound was evaluated for its ability to block conditioned avoidance response (CAR) in rats; Dose administered perorally is 40 mg/kg; 51-75% block. As to conditions: route oral. Type of series: functional.
The test system of series [17] is Rattus norvegicus. In words: Compound was evaluated for its ability to block conditioned avoidance response (CAR) in rats; Dose administered perorally is 12.5 mg/kg; 51-75% block. Type of series: functional. As to conditions: route oral.
Series [18] relates to Rattus norvegicus. In words: Compound was evaluated for its ability to block conditioned avoidance response (CAR) in rats; Dose administered perorally is 25 mg/kg;n o significant block 0-25%. In kind it is functional. As to conditions: route oral.
Series [19] deals with Rattus norvegicus. In words: Compound was evaluated for its ability to block conditioned avoidance response (CAR) in rats; Dose administered perorally is 5 mg/kg; no significant block 0-25%. In kind it is functional. As to conditions: route oral.
Series [20] relates to Mus musculus. The series is described as §1. In kind it is toxicity, organism-based. As to conditions: in vivo, po. An outline of the steps:
as §2

The subject of series [21] is Rattus norvegicus. Description: Compound was evaluated for its ability to block conditioned avoidance response (CAR) in rats; Dose administered perorally is 25 mg/kg; 76-99% block. As to conditions: route oral. In kind it is functional.
Series [22] concerns Rattus norvegicus. In words: Compound was evaluated for its ability to block conditioned avoidance response (CAR) in rats; Dose administered perorally is 1.25 mg/kg; 51-75% block. As to conditions: route oral. Type of series: functional.
The subject of series [23] is Rattus norvegicus. In words: Compound was evaluated for its ability to block conditioned avoidance response (CAR) in rats; Dose administered perorally is 20 mg/kg; 26-30% block. In kind it is functional. Particulars: route oral.
For series [24], the system named is Rattus norvegicus. In words: compound was evaluated for its ability to produce catalepsy activity in rats; Dose administered perorally is 20 mg/kg. Type of series: functional. As to conditions: route oral. In a few lines:
as §3

Series [25] relates to Rattus norvegicus. In words: Compound was evaluated for its ability to block conditioned avoidance response (CAR) in rats; Dose administered perorally is 20 mg/kg; 51-75% block. Type of series: functional. As to conditions: route oral. An outline of the steps: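 Lilly Wistar rats (120–130 g) trained in a shuttle box to cross on a 5-s buzzer; failure to respond within 1 s of its end gave a mild shock. Only high responders used. Groups of five dosed orally 1 h 50 min before test; 10-min habituation, then 20-min session. Blockade = shocks received as % of stimuli presented.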

The species named for series [26] is Rattus norvegicus. Description: compound was evaluated for its ability to produce catalepsy activity in rats. Type of series: functional. An outline of the steps:
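Groups of eight Lilly Wistar rats (180–190 g) dosed orally, front paws placed on 1.5-cm rod 7 cm above table at 0.5, 1, 1.5, 2, 3, 4, 5 h. Time held recorded up to 20 min, scored 0–5 (<10 s = 0 up to >20 min = 5). Maximum score per animal summed; group maximum 40.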

The subject of series [27] is Rattus norvegicus. Description: Compound was evaluated for its ability to block conditioned avoidance response (CAR) in rats; Dose administered perorally is 50 mg/kg; 26-30% block. In kind it is functional. Particulars: route oral.
The test system of series [28] is Rattus norvegicus. Description: Compound was evaluated for its ability to produce catalepsy activity in rats; Dose administered perorally is 50 mg/kg; no significant effect (group score 0-3). Particulars: route oral. In kind it is functional. In a few lines: as §3

Structures are written as SMILES.

As usually defined, the LD50 is the dose expected to kill half of the subjects tested. A low value points to a more toxic substance. The molecule `Cc1cc2c(s1)C(N1CCN(C)CC1)=Nc1cc(F)ccc1N2` returned an EDmin in the series with Mus musculus [1] of 12.5 mg/kg. In series [2], this molecule showed an LD50 of 150 mg/kg. The Activity in the series with Rattus norvegicus [3] was 0.
`CSc1ccc2c(c1)N=C(N1CCN(C)CC1)c1cscc1N2`: the EDmin in the series with Mus musculus [1] is 25 mg/kg. This molecule came in with an LD50 in series [2] of 400 mg/kg. The molecule also registered an Activity in the series with Rattus norvegicus [4] of 2.
With `OCCN1CCN(CC/C=C2/c3ccccc3Sc3ccc(C(F)(F)F)cc32)CC1` [Z-FLUPENTIXOL], the EDmin in the series on Mus musculus [1] was found to be 3 mg/kg. The Activity in the series with Rattus norvegicus [5] came to 2; in the series with Rattus norvegicus [6] it was 4.
For the molecule `CN1CCN(C2=Nc3cc(Cl)ccc3Nc3cscc32)CC1`, the EDmin in the series with Mus musculus [1] is 3 mg/kg. In series [2], this molecule returned an LD50 of 75 mg/kg. The Activity in the series on Rattus norvegicus [7] is 3; in the series filed under Rattus norvegicus [8], 1.
In the series with Mus musculus [1], `CN1CCN(C2=Nc3ccccc3Nc3ccsc32)CC1` displayed an EDmin of 25 mg/kg. The molecule further came in with an LD50 in series [2] of 100 mg/kg. Also, the Activity in the series on Rattus norvegicus [9] is 3; in the series on Rattus norvegicus [10], 2.
Turning to `CN(C)CCCN1c2ccccc2Sc2ccc(Cl)cc21` [CHLORPROMAZINE], the EDmin in the series on Mus musculus [1] amounted to 6.25 mg/kg. Moreover, the Activity with Rattus norvegicus [11] amounted to 3; in the series listed under Rattus norvegicus [8], 1.
In the case of `Cc1scc2c1Nc1ccccc1N=C2N1CCN(C)CC1`, the EDmin in the series with Mus musculus [1] is greater than 100 mg/kg. Also, the LD50 in [2] was 200 mg/kg. Also, the Activity in the series on Rattus norvegicus [12] and in the series with Rattus norvegicus [13] was 0 in each case.
`CSc1ccc2c(c1)N(CCC1CCCCN1C)c1ccccc1S2` (centres undefined) [THIORIDAZINE] yielded an EDmin in the series on Mus musculus [1] of 25 mg/kg. For the same molecule, the Activity in the series with Rattus norvegicus [14] is reported as 3; in the series with Rattus norvegicus [10] it was 1.
Consider `CN1CCN(C2=Nc3cc(Cl)c(Cl)cc3Nc3cscc32)CC1`, for which the EDmin in the series with Mus musculus [1] was determined as 25 mg/kg. The LD50 in series [2] worked out at 400 mg/kg. For the same molecule, the figures for the Activity in the series with Rattus norvegicus [15] and in the series filed under Rattus norvegicus [8] were 4 and 1, respectively.
In the series with Mus musculus [1], `CN1CCN(C2=Nc3cc(C(F)(F)F)ccc3Nc3cscc32)CC1` showed an EDmin of 50 mg/kg. In addition, the LD50 in series [2] was greater than 200 mg/kg. In the series with Rattus norvegicus [16], this molecule showed an Activity of 3.
Molecule `CN1CCN(C2=Nc3cc(Cl)ccc3Nc3ccsc32)CC1` registered an EDmin in the series with Mus musculus [1] of 6.25 mg/kg. In series [2], this molecule had an LD50 of 50 mg/kg. Also, the Activity was 3 in the series on Rattus norvegicus [17] and 2 in the series listed under Rattus norvegicus [8].
Turning to `Cc1scc2c1C(N1CCN(C)CC1)=Nc1ccccc1N2`, in the series with Mus musculus [1], the EDmin amounted to 50 mg/kg. The same molecule showed an LD50 in [2] greater than 400 mg/kg. The Activity in the series with Rattus norvegicus [18] is given as 0.
Take `CN1CCN(C2=NC3=CSCC3=Nc3ccccc32)CC1`: in the series with Mus musculus [1], the EDmin is 50 mg/kg. The same molecule yielded an LD50 in series [2] of 50 mg/kg. This molecule also returned an Activity in the series on Rattus norvegicus [19] of 0.
For the molecule `CN1CCN(C2=Nc3ccccc3Nc3cscc32)CC1`, the EDmin in the series with Mus musculus [1] was found to be 25 mg/kg. In addition, the LD50 (in series [2]; in the series with Mus musculus [20]) was 150 mg/kg each time. Also, the Activity was 4 with Rattus norvegicus [21] and 1 in the series with Rattus norvegicus [10].
As for `O=C(CCCN1CCC(O)(c2ccc(Cl)cc2)CC1)c1ccc(F)cc1` [HALOPERIDOL], the EDmin in the series with Mus musculus [1] was determined as 3 mg/kg. The LD50 in series [2] was greater than 100 mg/kg. Moreover, the Activity in the series on Rattus norvegicus [22] and in the series filed under Rattus norvegicus [8] was 3 throughout.
The molecule `CN1CCN(C2=Nc3cc(F)ccc3Nc3cscc32)CC1` had an EDmin in the series with Mus musculus [1] of 6.25 mg/kg. The molecule also displayed an LD50 in [2] of 100 mg/kg. Besides, the Activity in the series on Rattus norvegicus [23] and in the series on Rattus norvegicus [24] was 1 in each case.
`CN1CCN(C2=Nc3cc(Cl)ccc3Nc3ccccc32)CC1` [CLOZAPINE] showed an EDmin in the series on Mus musculus [1] of 50 mg/kg. The Activity in the series with Rattus norvegicus [25] worked out at 3; in the series filed under Rattus norvegicus [26] it was 2.
In turn, `c1ccc2c(c1)N=C(N1CCNCC1)c1sccc1N2` showed an EDmin in the series on Mus musculus [1] of 50 mg/kg. Also, in [2], the LD50 came to 400 mg/kg. Besides, the Activity is reported as 1 in the series on Rattus norvegicus [27] and 0 in the series on Rattus norvegicus [28].

(Values after ChEMBL document CHEMBL1121490, “10-Piperazinyl-4H-theino[3,2-b][1,5]- and -[3,4-b][1,5]benzodiazepines as potential neuroleptics” (J Med Chem, 1980).)
